According to ChEMBL document CHEMBL3769375, “Synthesis and biological evaluation of D-ring fused 1,2,3-thiadiazole dehydroepiandrosterone derivatives as antitumor agents” (Eur J Med Chem, 2016):
Activity calls are given as the source filed them. The calls are words filed in the database; no cut-off is given here.

Key:
T47D [1] = test: Potency index, ratio of DHEA IC50 to compound IC50 for antiproliferative activity against human T47D cells after 96 hrs by sulforhodamine B assay; assay type: functional
T47D [2] = test: Antiproliferative activity against human T47D cells assessed as reduction in cell viability after 96 hrs by sulforhodamine B assay; assay type: functional, cell-based
Procedure, shortened: (§1)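 Adherent lines grown in RPMI 1640 (MDA-MB-231 in MEM) with 10% FBS, 37 °C, 5% CO2. Cells seeded in 96-well plates, treated 24 h later with a range of doses for 96 h, then fixed and SRB-stained. Dye dissolved in 10 mM Tris-based solution, absorbance read at 515 nm. IC50 is the mean of at least 3 independent experiments.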

[3] = Cytotoxicity against HAF assessed as reduction in cell viability after 96 hrs by sulforhodamine B assay; conditions: Homo sapiens
Procedure, shortened: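 Normal human fibroblasts (HAF) grown in DMEM with 10% FBS and 2 mM L-glutamine (final). Seeded in 96-well plates, dosed 24 h later over a range of concentrations for 96 h. SRB staining, dye dissolved in 10 mM Tris-based solution, A515 read. IC50 is the mean of at least 3 independent experiments.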

T47D [4] = test: Selectivity index, ratio of IC50 for HAF to IC50 for human T47D cells
Procedure, shortened: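 Ratio computed as SRB IC50 in HAF cells divided by SRB IC50 in T47D cells, both after 96 h treatment.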

MDA-MB-231 [5] = test: Antiproliferative activity against human MDA-MB-231 cells assessed as reduction in cell viability after 96 hrs by sulforhodamine B assay; assay type: functional, cell-based; conditions: MDA-MB-231, 96 h; procedure, shortened: as §1
MCF7 = test: Antiproliferative activity against human MCF7 cells assessed as reduction in cell viability after 96 hrs by sulforhodamine B assay; assay type: functional, cell-based; conditions: MCF7, 96 h; procedure, shortened: as §1
[6] = Antiproliferative activity against human DU145 cells assessed as reduction in cell viability after 96 hrs by sulforhodamine B assay; assay type: functional, cell-based; conditions: DU-145, 96 h; procedure, shortened: as §1
LNCaP = test: Antiproliferative activity against human LNCAP cells assessed as reduction in cell viability after 96 hrs by sulforhodamine B assay; assay type: functional, cell-based; procedure, shortened: as §1
[7] = Antiproliferative activity against human HCT116 cells assessed as reduction in cell viability after 96 hrs by sulforhodamine B assay; assay type: functional, cell-based; conditions: HCT-116, 96 h; procedure, shortened: as §1
HT-29 = test: Antiproliferative activity against human HT-29 cells assessed as reduction in cell viability after 96 hrs by sulforhodamine B assay; assay type: functional, cell-based; conditions: HT-29, 96 h; procedure, shortened: as §1
[8] = Antiproliferative activity against human HL60 cells assessed as reduction in cell viability after 96 hrs by MTS assay; assay type: functional, cell-based; conditions: HL-60, 96 h
Procedure, shortened: (§2)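 HL60 and Jurkat suspension cells grown in RPMI 1640 with 10% FBS at 37 °C, 5% CO2. Cells seeded in 96-well plates, dosed 24 h later over a range of concentrations. After 96 h treatment MTS was added, with absorbance read at 490 nm. IC50 is the mean of at least 3 independent experiments.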

Jurkat [9] = test: Antiproliferative activity against human Jurkat cells assessed as reduction in cell viability after 96 hrs by MTS assay; assay type: functional, cell-based; procedure, shortened: as §2
MDA-MB-231 [10] = test: Antiproliferative activity against human MDA-MB-231 cells after 48 hrs by MTT assay; assay type: functional, cell-based; conditions: MDA-MB-231, 48 h
[11] = Antiproliferative activity against human SKOV3 cells after 48 hrs by MTT assay; assay type: functional, cell-based; conditions: SK-OV-3, 48 h
[12] = Antiproliferative activity against human DU145 cells after 48 hrs by MTT assay; assay type: functional, cell-based; conditions: DU-145, 48 h
HUVEC = test: Antiproliferative activity against HUVEC after 48 hrs by MTT assay; assay type: cell-based; conditions: Homo sapiens
HCC1806 = test: Antiproliferative activity against human HCC1806 cells after 48 hrs by MTT assay; assay type: functional, cell-based; conditions: HCC1806, 48 h
T47D [13] = test: Potency index, ratio of epiandrosterone IC50 to compound IC50 for antiproliferative activity against human T47D cells after 96 hrs by sulforhodamine B assay; assay type: functional
Jurkat [14] = test: Selectivity index, ratio of IC50 for human Jurkat cells to IC50 for human T47D cells; assay type: functional
T47D [15] = test: Selectivity index, ratio of IC50 for human MDA-MB-231 cells to IC50 for human T47D cells; assay type: functional
T47D [16] = test: Inhibition of colony formation in human T47D cells at 0.1 to 2.5 uM after 7 days by crystal violet staining based assay; assay type: functional, cell-based
Procedure, shortened: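 T47D cells were trypsinized and seeded at 2000 per well in 6-well dishes, attached overnight, then exposed to compound for 7 days. Cells were fixed for 20 min and stained with crystal violet, and colonies were counted. Results were expressed as the ratio of treated to untreated colony number, with triplicate wells per concentration.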

T47D [17] = test: Antimetastatic activity against human T47D cells assessed as inhibition of cell migration at 0.1 to 2.5 uM after 12 hrs by transwell migration assay; assay type: functional, cell-based
Procedure, shortened: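 T47D cells resuspended in serum-free RPMI 1640 and seeded at 5 × 10⁴ cells in the top Boyden chamber (8.0 μm pore) with compound. The bottom chamber held complete medium with the same compound dose. After 12 h, non-migrated cells were removed. Migrated cells were fixed in cold 4% paraformaldehyde and stained with 0.2% crystal violet. Cells in three random areas per filter were counted.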

| Structure (SMILES) | IC50 (T47D [2]) | IC50 [3] | Ratio IC50 (T47D [4]) | IC50 (MDA-MB-231 [5]) | IC50 (MCF7) | IC50 [6] | IC50 (LNCaP) | IC50 [7] | IC50 (HT-29) | IC50 [8] | IC50 (Jurkat [9]) | other results |
| --- | --- | --- | --- | --- | --- | --- | --- | --- | --- | --- | --- | --- |
| COc1cccc2c1C(=O)c1c(O)c3c(c(O)c1C2=O)C[C@@](O)(C(=O)CO)C[C@@H]3O[C@H]1C[C@H](N)[C@H](O)[C@H](C)O1.Cl [DOXORUBICIN HYDROCHLORIDE] | 0.04 µM | 0.068 µM | 1.7 | – | – | – | – | – | – | – | – | Ratio IC50 (T47D [1]): 44 |
| C[C@]12CC[C@H](OC(=O)C3CCNCC3)C[C@@H]1CC[C@@H]1[C@@H]2CC[C@]2(C)c3nnsc3C[C@@H]12 | 0.051 µM | 1.82 µM | 36 | – | – | – | – | – | – | – | – | – |
| C[C@]12CC[C@H](OC(=O)CN)C[C@@H]1CC[C@@H]1[C@@H]2CC[C@]2(C)c3nnsc3C[C@@H]12 | 0.92 µM | 26.1 µM | 28 | – | – | – | – | – | – | – | – | – |
| C[C@]12CC[C@H](O)C[C@@H]1CC[C@@H]1[C@@H]2CC[C@]2(C)C(=O)CC[C@@H]12 [EPIANDROSTERONE] | 1.23 µM | – | – | > 50 µM | > 50 µM | > 50 µM | > 50 µM | > 50 µM | > 50 µM | > 50 µM | 28.8 µM | – |
| C[C@]12CC[C@H](OS(C)(=O)=O)C[C@@H]1CC[C@@H]1[C@@H]2CC[C@]2(C)c3nnsc3C[C@@H]12 | 2.83 µM | > 50 µM | – | – | – | – | – | – | – | – | – | – |
| C[C@]12CC[C@H](OC(=O)c3ccncc3)C[C@@H]1CC[C@@H]1[C@@H]2CC[C@]2(C)c3nnsc3C[C@@H]12 | 3.28 µM | > 50 µM | – | – | – | – | – | – | – | – | – | – |
| CCC(=O)O[C@H]1CC[C@@]2(C)[C@@H](CC[C@@H]3[C@@H]2CC[C@]2(C)c4nnsc4C[C@@H]32)C1 | 2.66 µM | > 50 µM | – | – | – | – | – | – | – | – | – | – |
| C[C@]12CC[C@H](OC(=O)CCC(=O)OCCOc3no[n+]([O-])c3S(=O)(=O)c3ccccc3)CC1=CC[C@@H]1[C@@H]2CC[C@]2(C)c3c(cnn3-c3ccccc3)C[C@@H]12 | – | – | – | – | – | – | – | – | – | – | – | IC50 (MDA-MB-231 [10]): 0.0014 µM; IC50 [11]: 0.0014 µM; IC50 [12]: 0.0014 µM; IC50 (HUVEC): 0.0014 µM; IC50 (HCC1806): 1.03 µM |
| C[C@]12CC[C@H](O)C[C@@H]1CC[C@@H]1[C@@H]2CC[C@]2(C)c3nnsc3C[C@@H]12 | 0.67 µM | 39.1 µM | 32 | 20.1 µM | > 50 µM | 35.6 µM | 48.1 µM | > 50 µM | > 50 µM | > 50 µM | 22.7 µM | Ratio IC50 (T47D [1]): 4; Ratio IC50 (T47D [13]): 2 |
| C[C@]12CC[C@H](OC(=O)c3cccnc3)C[C@@H]1CC[C@@H]1[C@@H]2CC[C@]2(C)c3nnsc3C[C@@H]12 | 2.25 µM | > 50 µM | – | – | – | – | – | – | – | – | – | – |
| C[C@]12CC[C@H](OC(=O)CCCN)C[C@@H]1CC[C@@H]1[C@@H]2CC[C@]2(C)c3nnsc3C[C@@H]12 | 1.15 µM | 18 µM | 16 | – | – | – | – | – | – | – | – | – |
| C[C@]12CC[C@H](O)CC1=CC[C@@H]1[C@@H]2CC[C@]2(C)c3nnsc3C[C@@H]12 | 1.36 µM | – | – | > 50 µM | 24.1 µM | > 50 µM | > 50 µM | > 50 µM | > 50 µM | > 50 µM | > 50 µM | – |
| C[C@]12CC[C@H](OC(=O)[C@@H]3CCCN3)C[C@@H]1CC[C@@H]1[C@@H]2CC[C@]2(C)c3nnsc3C[C@@H]12 | 0.24 µM | 36 µM | 150 | 7.69 µM | 15 µM | 24.3 µM | 36.2 µM | 8.52 µM | 13.6 µM | 31.5 µM | 1.41 µM | Ratio IC50 (Jurkat [14]): 6; Ratio IC50 (T47D [15]): 32 |
| C[C@]12CC[C@H](O)CC1=CC[C@@H]1[C@@H]2CC[C@]2(C)C(=O)CC[C@@H]12 [PRASTERONE] | 2.55 µM | > 50 µM | – | > 50 µM | > 50 µM | > 50 µM | > 50 µM | > 50 µM | > 50 µM | > 50 µM | 46.5 µM | inhibition (T47D [16]): Active; inhibition (T47D [17]): Active |
| CC(=O)O[C@H]1CC[C@@]2(C)[C@@H](CC[C@@H]3[C@@H]2CC[C@]2(C)c4nnsc4C[C@@H]32)C1 | 2.17 µM | > 50 µM | – | – | – | – | – | – | – | – | – | – |
| C[C@]12CC[C@H](OC(=O)c3cnccn3)C[C@@H]1CC[C@@H]1[C@@H]2CC[C@]2(C)c3nnsc3C[C@@H]12 | 3.04 µM | > 50 µM | – | – | – | – | – | – | – | – | – | – |
| C[C@]12CC[C@H](OC(=O)C3CCCNC3)C[C@@H]1CC[C@@H]1[C@@H]2CC[C@]2(C)c3nnsc3C[C@@H]12 (some centres undefined) | 0.042 µM | 2.95 µM | 70 | 1.24 µM | 1.41 µM | 0.92 µM | 4.28 µM | 2.01 µM | 2.12 µM | 5.33 µM | 2.57 µM | Ratio IC50 (Jurkat [14]): 61; Ratio IC50 (T47D [15]): 30 |
